Data reported in ChEMBL document CHEMBL2375338, “Hydrolyzable tannins of tamaricaceous plants. V. Structures of monomeric-trimeric tannins and cytotoxicity of macrocyclic-type tannins isolated from Tamarix nilotica (1)” (J Nat Prod, 2013).

Assays:
[1] = Cytotoxicity against human HPC cells after 48 hrs by MTT assay; assay type: cell-based
Summary of the method: (§1)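 Adherent cells seeded 5 × 10^3/well and grown 48 h, then medium replaced with fresh medium holding test compound (DMSO stock 20 mM; top well 100 μM, serial 2-fold dilutions, triplicate wells). After a further 48 h, cells were washed with PBS lacking Ca/Mg and given 0.2 mg/mL MTT for 4 h. Lysis was in DMSO and A540 was read. CC50 came from the dose–response curve.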

HSC-2 = assay: Cytotoxicity against human HSC2 cells after 48 hrs by MTT assay; assay type: functional; conditions: HSC-2, 48 h; summary of the method: as §1
[2] = Cytotoxicity against human HGF cells after 48 hrs by MTT assay; assay type: cell-based; summary of the method: as §1
HSC-3 = assay: Cytotoxicity against human HSC3 cells after 48 hrs by MTT assay; assay type: functional; conditions: HSC-3, 48 h; summary of the method: as §1
[3] = Cytotoxicity against human HPLF cells after 48 hrs by MTT assay; assay type: cell-based; summary of the method: as §1
HL-60 = assay: Cytotoxicity against human HL60 cells after 48 hrs by trypan blue exclusion assay; conditions: HL-60, 48 h
HSC-4 = assay: Cytotoxicity against human HSC4 cells after 48 hrs by MTT assay; assay type: functional; conditions: HSC-4, 48 h; summary of the method: as §1

Compound	CC50 at 48 h [1]	CC50 (HSC-2)	CC50 at 48 h [2]	CC50 (HSC-3)	CC50 at 48 h [3]	CC50 (HL-60)	CC50 (HSC-4)
O=C1O[C@@H]2O[C@@H]3COC(=O)c4cc(O)c(O)c(O)c4-c4c(cc(O)c(O)c4O)C(=O)O[C@H]3[C@H](OC(=O)c3cc(O)c(O)c(O)c3)[C@H]2OC(=O)c2cc(O)c(O)c(O)c2Oc2c(O)cc(cc2O)C(=O)O[C@@H]2O[C@H](CO)[C@@H](O)[C@H](OC(=O)c3cc(O)c(O)c(O)c3)[C@H]2OC(=O)c2cc(O)c(O)c(O)c2Oc2cc1cc(O)c2O	81 µM	18.5 µM	> 100 µM	21.9 µM	> 100 µM	70.8 µM	24.5 µM
O=C1O[C@@H]2O[C@@H]3COC(=O)c4cc(O)c(O)c(O)c4-c4c(cc(O)c(O)c4O)C(=O)O[C@H]3[C@H](OC(=O)c3cc(O)c(O)c(O)c3)[C@H]2OC(=O)c2cc(O)c(O)c(O)c2Oc2cc(cc(O)c2O)C(=O)O[C@@H]2O[C@H](CO)[C@@H](O)[C@H](OC(=O)c3cc(O)c(O)c(O)c3)[C@H]2OC(=O)c2cc(O)c(O)c(O)c2Oc2c(O)cc1cc2O	80.3 µM	20.2 µM	> 100 µM	20.8 µM	> 100 µM	62 µM	26.6 µM
O=C1O[C@@H]2O[C@@H]3COC(=O)c4cc(O)c(O)c(O)c4-c4c(cc(O)c(O)c4O)C(=O)O[C@H]3[C@H](OC(=O)c3cc(O)c(O)c(O)c3)[C@H]2OC(=O)c2cc(O)c(O)c(O)c2Oc2c(O)cc(cc2O)C(=O)O[C@@H]2O[C@@H]3COC(=O)c4cc(O)c(O)c(O)c4-c4c(cc(O)c(O)c4O)C(=O)O[C@H]3[C@H](OC(=O)c3cc(O)c(O)c(O)c3)[C@H]2OC(=O)c2cc(O)c(O)c(O)c2Oc2c(O)cc1cc2O	88.3 µM	23 µM	93.6 µM	47.8 µM	> 100 µM	55.9 µM	43 µM
O=C1O[C@@H]2O[C@@H]3COC(=O)c4cc(O)c(O)c(O)c4-c4c(cc(O)c(O)c4O)C(=O)O[C@H]3[C@H](OC(=O)c3cc(O)c(O)c(O)c3)[C@H]2OC(=O)c2cc(O)c(O)c(O)c2Oc2cc(cc(O)c2O)C(=O)O[C@@H]2O[C@@H]3COC(=O)c4cc(O)c(O)c(O)c4-c4c(cc(O)c(O)c4O)C(=O)O[C@H]3[C@H](OC(=O)c3cc(O)c(O)c(O)c3)[C@H]2OC(=O)c2cc(O)c(O)c(O)c2Oc2cc(cc(O)c2O)C(=O)O[C@@H]2O[C@@H]3COC(=O)c4cc(O)c(O)c(O)c4-c4c(cc(O)c(O)c4O)C(=O)O[C@H]3[C@H](OC(=O)c3cc(O)c(O)c(O)c3)[C@H]2OC(=O)c2cc(O)c(O)c(O)c2Oc2c(O)cc1cc2O	90.7 µM	22.3 µM	96.6 µM	34.2 µM	> 100 µM	30.5 µM	42.9 µM
O=C1O[C@@H]2O[C@@H]3COC(=O)c4cc(O)c(O)c(O)c4-c4c(cc(O)c(O)c4O)C(=O)O[C@H]3[C@H](OC(=O)c3cc(O)c(O)c(O)c3)[C@H]2OC(=O)c2cc(O)c(O)c(O)c2Oc2cc(cc(O)c2O)C(=O)O[C@@H]2O[C@@H]3COC(=O)c4cc(O)c(O)c(O)c4-c4c(cc(O)c(O)c4O)C(=O)O[C@H]3[C@H](OC(=O)c3cc(O)c(O)c(O)c3)[C@H]2OC(=O)c2cc(O)c(O)c(O)c2Oc2c(O)cc1cc2O	84.3 µM	19.9 µM	95 µM	24.3 µM	> 100 µM	54.2 µM	28.7 µM
